ChEMBL document CHEMBL1629527, “In vitro antifungal activities of bis(alkylpyridinium)alkane compounds against pathogenic yeasts and molds” (Antimicrob Agents Chemother, 2010)

Legend:
Cryptococcus neoformans [1] = experiment: Antifungal activity against Cryptococcus neoformans after 24 to 72 hrs by broth microdilution method; assay type: functional
In short: (§1)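 Broth microdilution MIC per CLSI M27-A3 (yeasts) or M38-A2 (molds). RPMI 1640 with L-glutamine, without bicarbonate, buffered to pH 7.0 with 0.165 M MOPS. Final test range for the compounds was 0.175–87.5 μM. Incubation at 35°C with visual reading at 24–72 h. MIC was the lowest concentration giving 100% inhibition versus the growth control (azoles 50% or 100%, by organism). Each isolate was run in duplicate in two independent experiments.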

[2] = system: Cryptococcus gattii species complex; experiment: Antifungal activity against Cryptococcus gattii after 24 to 72 hrs by broth microdilution method; assay type: functional, Cryptococcus bacillisporus; in short: as §1
Candida tropicalis [3] = experiment: Antifungal activity against Candida tropicalis after 48 to 72 hrs; assay type: functional
In short: (§2)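 MFC: after the MIC read, 30-μl aliquots from each well without visible growth were plated onto Sabouraud dextrose agar and incubated at 35°C. Reading was at 48–72 h for yeasts and up to 7 days for molds. MFC was the lowest concentration with no colonies.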

Candida parapsilosis [4] = experiment: Antifungal activity against Candida parapsilosis after 48 to 72 hrs; assay type: functional; in short: as §2
Pichia kudriavzevii [5] = experiment: Antifungal activity against Candida krusei after 48 to 72 hrs; assay type: functional; in short: as §2
Candida dubliniensis [6] = experiment: Antifungal activity against Candida dubliniensis after 48 to 72 hrs; assay type: functional; in short: as §2
[7] = system: Meyerozyma guilliermondii; experiment: Antifungal activity against Candida guilliermondii after 48 to 72 hrs; assay type: functional; in short: as §2
[8] = system: Cryptococcus gattii species complex; experiment: Antifungal activity against Cryptococcus gattii after 48 to 72 hrs; assay type: functional, Cryptococcus bacillisporus; in short: as §2
[9] = Toxicity against human erythrocytes assessed as hemolysis; assay type: cell-based, Erythrocyte
Rhizopus arrhizus [10] = experiment: Antifungal activity against Rhizopus oryzae 05-203111 after 48 to 72 hrs; assay type: functional
In short: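 After the broth microdilution MIC read, suspension from every well without visible growth was plated onto Sabouraud dextrose agar and incubated at 35°C, up to 7 days for molds. MFC was taken as the lowest drug concentration with no colonies.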

Candida tropicalis [11] = experiment: Antifungal activity against Candida tropicalis after 24 to 72 hrs by broth microdilution method; assay type: functional; in short: as §1
Nakaseomyces glabratus [12] = experiment: Antifungal activity against Candida glabrata after 24 to 72 hrs by broth microdilution method; assay type: functional; in short: as §1
Candida parapsilosis [13] = experiment: Antifungal activity against Candida parapsilosis after 24 to 72 hrs by broth microdilution method; assay type: functional; conditions: Lodderomyces parapsilosis; in short: as §1
Pichia kudriavzevii [14] = experiment: Antifungal activity against Candida krusei after 24 to 72 hrs by broth microdilution method; assay type: functional; in short: as §1
Candida dubliniensis [15] = experiment: Antifungal activity against Candida dubliniensis after 24 to 72 hrs by broth microdilution method; assay type: functional; in short: as §1
Exophiala spinifera = experiment: Antifungal activity against Exophiala spinifera 03-200803 after 24 to 72 hrs by broth microdilution method; assay type: functional
In short: (§3)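 Mold isolates subcultured on potato dextrose agar, then tested by CLSI M38-A2 broth microdilution in RPMI 1640 (L-glutamine, no bicarbonate) buffered to pH 7.0 with 0.165 M MOPS. Compounds were dissolved in water and tested at a final 0.175–87.5 μM. Plates were incubated at 35°C. MIC was read visually as the lowest concentration giving 100% inhibition versus the growth control. Each isolate was run in duplicate in two independent experiments.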

Fusarium solani = experiment: Antifungal activity against Fusarium solani 04-203102 after 24 to 72 hrs by broth microdilution method; assay type: functional; in short: as §3
[16] = Antifungal activity against Paecilomyces lilacinus 05-200601 after 24 to 72 hrs by broth microdilution method; assay type: functional; conditions: Purpureocillium lilacinum; in short: as §3
Rhizopus arrhizus [17] = experiment: Antifungal activity against Rhizopus oryzae 05-203111 after 24 to 72 hrs by broth microdilution method; assay type: functional; in short: as §3
Aspergillus fumigatus [18] = experiment: Antifungal activity against Aspergillus fumigatus 05-203114 after 24 to 72 hrs by broth microdilution method; assay type: functional; in short: as §1
Aspergillus flavus [19] = experiment: Antifungal activity against Aspergillus flavus ATCC 204304 after 24 to 72 hrs by broth microdilution method; assay type: functional; in short: as §1
Aspergillus flavus [20] = experiment: Antifungal activity against Aspergillus flavus 05-203758 after 24 to 72 hrs by broth microdilution method; assay type: functional; in short: as §1
Lomentospora prolificans = experiment: Antifungal activity against Scedosporium prolificans 05-203060 after 24 to 72 hrs by broth microdilution method; assay type: functional; in short: as §3
Scedosporium apiospermum = experiment: Antifungal activity against Scedosporium apiospermum 05-203100 after 24 to 72 hrs by broth microdilution method; assay type: functional; in short: as §3
[21] = system: Cunninghamella bertholletiae; experiment: Antifungal activity against Cunninghamella bertholletiae 99-12187 after 24 to 72 hrs by broth microdilution method; assay type: functional; in short: as §1
Lichtheimia corymbifera = experiment: Antifungal activity against Absidia corymbifera 04-200170 after 24 to 72 hrs by broth microdilution method; assay type: functional; in short: as §1
Aspergillus fumigatus [22] = experiment: Antifungal activity against Aspergillus fumigatus ATCC 204305 after 24 to 72 hrs by broth microdilution method; assay type: functional; in short: as §1
[23] = system: Cryptococcus gattii species complex; experiment: Antifungal activity against Cryptococcus gattii 05-200122 after 24 to 72 hrs by broth microdilution method; assay type: functional, Cryptococcus bacillisporus; in short: as §1
Cryptococcus neoformans [24] = experiment: Antifungal activity against Cryptococcus neoformans 05-202523 after 24 to 72 hrs by broth microdilution method; assay type: functional; in short: as §1
Cryptococcus neoformans [25] = experiment: Antifungal activity against Cryptococcus neoformans ATCC 90112 after 24 to 72 hrs by broth microdilution method; assay type: functional; in short: as §1
Nakaseomyces glabratus [26] = experiment: Antifungal activity against Candida glabrata 04-202345 after 24 to 72 hrs by broth microdilution method; assay type: functional; in short: as §1
Candida parapsilosis [27] = experiment: Antifungal activity against Candida parapsilosis 04-202398 after 24 to 72 hrs by broth microdilution method; assay type: functional; conditions: Lodderomyces parapsilosis; in short: as §1
Candida parapsilosis [28] = experiment: Antifungal activity against Candida parapsilosis ATCC 22019 after 24 to 72 hrs by broth microdilution method; assay type: functional; conditions: Lodderomyces parapsilosis; in short: as §1
Pichia kudriavzevii [29] = experiment: Antifungal activity against Candida krusei ATCC 6258 after 24 to 72 hrs by broth microdilution method; assay type: functional; in short: as §1
Candida albicans [30] = experiment: Antifungal activity against Candida albicans ATCC 10231 after 24 to 72 hrs by broth microdilution method; assay type: functional; in short: as §1
Candida albicans [31] = experiment: Antifungal activity against Candida albicans ATCC 90028 after 24 to 72 hrs by broth microdilution method; assay type: functional; in short: as §1

- MIC (Cryptococcus neoformans [1]): 2.41 µg/mL
- MIC50 (Cryptococcus neoformans [1]): 1.48 µg/mL
- MIC90 (Cryptococcus neoformans [1]): 5.91 µg/mL
- MIC [2]: 1.06 µg/mL
- MIC50 [2]: 0.75 µg/mL
- MIC90 [2]: 1.48 µg/mL
- MIC (Candida tropicalis [11]): 0.702 µg/mL
- MIC50 (Candida tropicalis [11]): 0.75 µg/mL
- MIC90 (Candida tropicalis [11]): 0.75 µg/mL
- MIC (Nakaseomyces glabratus [12]): 0.701 µg/mL
- MIC50 (Nakaseomyces glabratus [12]): 0.75 µg/mL
- MIC90 (Nakaseomyces glabratus [12]): 0.75 µg/mL
- MIC (Candida parapsilosis [13]): > 47 µg/mL
- MIC50 (Candida parapsilosis [13]): > 47 µg/mL
- MIC90 (Candida parapsilosis [13]): > 47 µg/mL
- MIC (Pichia kudriavzevii [14]): 2.25 µg/mL
- MIC50 (Pichia kudriavzevii [14]): 2.96 µg/mL
- MIC90 (Pichia kudriavzevii [14]): 5.91 µg/mL
- MIC (Candida dubliniensis [15]): 0.805 µg/mL
- MIC50 (Candida dubliniensis [15]): 0.75 µg/mL
- MIC90 (Candida dubliniensis [15]): 0.75 µg/mL
- MIC (Exophiala spinifera): 0.37 µg/mL
- MIC (Fusarium solani): 47.3 µg/mL
- MIC [16]: > 47.3 µg/mL
- MIC (Rhizopus arrhizus [17]): 1.48 µg/mL
- MIC (Aspergillus fumigatus [18]): 47.3 µg/mL
- MIC (Aspergillus flavus [19]): 23.7 µg/mL
- MIC (Aspergillus flavus [20]): 47.3 µg/mL
- MIC (Lomentospora prolificans): 1.48 µg/mL
- MIC (Scedosporium apiospermum): 2.96 µg/mL
- MIC [21]: 47.3 µg/mL
- MIC (Lichtheimia corymbifera): > 47.3 µg/mL
- MIC (Aspergillus fumigatus [22]): 47.3 µg/mL
- MIC [23]: 0.74 µg/mL
- MIC (Cryptococcus neoformans [24]): 47.3 µg/mL
- MIC (Cryptococcus neoformans [25]): 1.48 µg/mL
- MIC (Nakaseomyces glabratus [26]): 1.48 µg/mL
- MIC (Candida parapsilosis [27]): 47.3 µg/mL
- MIC (Candida parapsilosis [28]): 0.74 µg/mL
- MIC (Pichia kudriavzevii [29]): 5.9 µg/mL
- MIC (Candida albicans [30]): 1.48 µg/mL
- MIC (Candida albicans [31]): 1.48 µg/mL
Structure (SMILES): CCCCCc1cc[n+](CCCCCCCCCCCC[n+]2ccc(CCCCC)cc2)cc1.[Cl-].[Cl-]
- MFC50 (Candida tropicalis [3]): 0.75 µg/mL
- MFC90 (Candida tropicalis [3]): 0.75 µg/mL
- MFC (Candida tropicalis [3]; Candida tropicalis): 0.38 µg/mL
- MFC50 (Candida parapsilosis [4]): >47 µg/mL
- MFC90 (Candida parapsilosis [4]): >47 µg/mL
- MFC (Candida parapsilosis [4]; Lodderomyces parapsilosis): > 47 µg/mL
- MFC50 (Pichia kudriavzevii [5]): 2.96 µg/mL
- MFC90 (Pichia kudriavzevii [5]): 5.91 µg/mL
- MFC (Pichia kudriavzevii [5]; Pichia kudriavzevii): 0.38 µg/mL
- MFC50 (Candida dubliniensis [6]): 0.75 µg/mL
- MFC90 (Candida dubliniensis [6]): 1.48 µg/mL
- MFC (Candida dubliniensis [6]; Candida dubliniensis): 0.75 µg/mL
- MFC50 [7]: 0.75 µg/mL
- MFC90 [7]: 0.75 µg/mL
- MFC ([7]; Meyerozyma guilliermondii): 0.38 µg/mL
- MFC50 [8]: 1.48 µg/mL
- MFC90 [8]: 1.48 µg/mL
- MFC ([8]; Cryptococcus gattii species complex): 0.75 µg/mL
- HC50 [9]: > 129 µM
- IC50 [9]: > 48 µM
- MFC (Rhizopus arrhizus [10]): 5.9 µg/mL
